The source of these data is ChEMBL document CHEMBL1759839, “Synthesis, biopharmaceutical characterization, antimicrobial and antioxidant activities of 1-(4'-O-β-D-glucopyranosyloxy-2'-hydroxyphenyl)-3-aryl-propane-1,3-diones” (2011).

The term MIC denotes the least concentration at which growth counts as inhibited.

≈ marks a conversion by molar mass, not a printed value.

Format in all cases: functional
The test system of one assay is Bacillus subtilis. Nature of the assay: Antibacterial activity against Bacillus subtilis ATCC 6633 after 24 hrs. The following applies: ATCC 6633, 24 h. The method in brief: (§1)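 Twofold broth dilution MIC in Mueller-Hinton broth, pH 6.9, inoculum (1-2) × 10³ cells/mL. Compounds and ampicillin trihydrate were dissolved in DMSO at 20 mg/mL stock and serially diluted from 20 down to 0.005. […] Plates incubated at 36 °C with a humid chamber and read visually after 24 h. MIC was the lowest concentration with no visible turbidity.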

A further assay has as its system Candida albicans. Nature of the assay: Antifungal activity against Candida albicans ATCC 10231 after 48 hrs. Particulars: ATCC 10231, 48 h. The method, boiled down:
(§2)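 Yeasts grown on Sabouraud dextrose agar, then in Sabouraud liquid medium at 36 °C overnight. Inoculum diluted in MOPS-buffered RPMI-1640 with L-glutamine, pH 7, to 2.5 × 10³ cfu/mL final. Twofold dilutions were made from a 20 mg/mL DMSO stock, with fluconazole as reference and DMSO at most 12.5% final. Incubated at 36 °C, humid, and read visually at 48 h. MIC was the lowest concentration giving no visible turbidity.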

The subject of assay [1] is Escherichia coli. Nature of the assay: Antibacterial activity against Escherichia coli ATCC […] after 24 hrs. The method, boiled down:
as §1

The test system of assay [2] is Radical scavenging activity. Nature of the assay: Antioxidant activity assessed as DPPH free radical scavenging activity after 20 mins by spectrophotometric analysis. Further details: concentration or dose not given beside the values. The method, boiled down:
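Reduction of methanolic DPPH radical, with absorbance recorded at 516 nm and run in triplicate. Percent scavenging was calculated from the initial and final absorbance of each solution.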
In general terms: Loss of DPPH colour is used to gauge radical scavenging.

A further assay relates to Pseudomonas aeruginosa. Nature of the assay: Antibacterial activity against Pseudomonas aeruginosa ATCC 27853 after 24 hrs. Particulars: ATCC 27853, 24 h. The method, boiled down:
as §1

For the next assay, the system named is Nakaseomyces glabratus. Nature of the assay: Antifungal activity against Candida glabrata ATCC 36583 after 48 hrs. The following applies: ATCC 36583, 48 h. The method in brief:
as §2

The next assay deals with Staphylococcus aureus. The assay can be described thus: Antibacterial activity against Staphylococcus aureus ATCC 25923 after 24 hrs. The following applies: ATCC 25923, 24 h. The method, boiled down:
as §1

Assay [3] concerns Escherichia coli. The assay can be described thus: Antibacterial activity against Escherichia coli ATCC […]. The method, boiled down: as §1

`O=C(CC(=O)c1ccc(O[C@@H]2O[C@H](CO)[C@@H](O)[C@H](O)[C@H]2O)cc1O)c1ccccc1`: the MIC against Bacillus subtilis was 150 µg/mL (≈ 359 µM); with Candida albicans, 2500 µg/mL (≈ 5980 µM); against Escherichia coli [1], 1250 µg/mL (≈ 2990 µM); in the assay with Pseudomonas aeruginosa it was 150 µg/mL (≈ 359 µM); in the assay with Nakaseomyces glabratus, 2500 µg/mL (≈ 5980 µM); with Staphylococcus aureus it was 300 µg/mL (≈ 717 µM). Also, in assay [2], the Activity is 81.2%.

As for `Cc1ccc(C(=O)CC(=O)c2ccc(O[C@@H]3O[C@H](CO)[C@@H](O)[C@H](O)[C@H]3O)cc2O)cc1`, the MIC in the assay on Bacillus subtilis is 2500 µg/mL (≈ 5780 µM); against Candida albicans, 5000 µg/mL (≈ 11600 µM); against Escherichia coli [1] it was 5000 µg/mL (≈ 11600 µM); against Pseudomonas aeruginosa it was 5000 µg/mL (≈ 11600 µM); in the assay with Nakaseomyces glabratus, 5000 µg/mL (≈ 11600 µM); in the assay with Staphylococcus aureus, 625 µg/mL (≈ 1450 µM). In assay [2], the Activity was 82%.

For the compound `COc1cccc(C(=O)CC(=O)c2ccc(O[C@@H]3O[C@H](CO)[C@@H](O)[C@H](O)[C@H]3O)cc2O)c1`, the MIC in the assay on Bacillus subtilis was 150 µg/mL (≈ 335 µM); with Candida albicans, 10000 µg/mL (≈ 22300 µM); against Escherichia coli [1], 2500 µg/mL (≈ 5580 µM); against Pseudomonas aeruginosa, 5000 µg/mL (≈ 11200 µM); against Nakaseomyces glabratus, 5000 µg/mL (≈ 11200 µM); against Staphylococcus aureus it was 625 µg/mL (≈ 1390 µM). The Activity in assay [2] came to 77.3%.

Turning to `COc1ccc(C(=O)CC(=O)c2ccc(O[C@@H]3O[C@H](CO)[C@@H](O)[C@H](O)[C@H]3O)cc2O)cc1`, the MIC in the assay on Bacillus subtilis is 2500 µg/mL (≈ 5580 µM); against Candida albicans it was 1250 µg/mL (≈ 2790 µM); in the assay with Escherichia coli [1], 5000 µg/mL (≈ 11200 µM); against Escherichia coli [3], 5000 µg/mL (≈ 11200 µM); against Pseudomonas aeruginosa it was 30 µg/mL (≈ 66.9 µM); with Nakaseomyces glabratus it was 2500 µg/mL (≈ 5580 µM). In addition, the lowest concentration to inhibit growth against Staphylococcus aureus (MIC) was 2500 µg/mL (≈ 5580 µM). Further, the Activity in assay [2] came out at 73.5%.

With `O=C(CC(=O)c1ccc(O[C@@H]2O[C@H](CO)[C@@H](O)[C@H](O)[C@H]2O)cc1O)c1ccc(Cl)cc1`, the minimum inhibitory concentration (MIC) was determined as 300 µg/mL (≈ 662 µM) with Bacillus subtilis; 150 µg/mL (≈ 331 µM) with Candida albicans; 70 µg/mL (≈ 155 µM) against Escherichia coli [1]; 20 µg/mL (≈ 44.2 µM) in the assay with Pseudomonas aeruginosa; 5000 µg/mL (≈ 11000 µM) with Nakaseomyces glabratus; 150 µg/mL (≈ 331 µM) in the assay with Staphylococcus aureus. The Activity in assay [2] came to 84.3%.

Regarding `OC(Cn1cncn1)(Cn1cncn1)c1ccc(F)cc1F` [FLUCONAZOLE], the MIC against Candida albicans and in the assay with Nakaseomyces glabratus was 10 µg/mL (≈ 32.7 µM) in each case.

Turning to `O=C1O[C@H]([C@@H](O)CO)C(O)=C1O`, in assay [2], the Activity came out at 98%.

`O=C(CC(=O)c1ccc(O[C@@H]2O[C@H](CO)[C@@H](O)[C@H](O)[C@H]2O)cc1O)c1cccc(Cl)c1`: the minimal inhibitory concentration (MIC) with Bacillus subtilis amounted to 625 µg/mL (≈ 1380 µM); in the assay with Candida albicans it was 10000 µg/mL (≈ 22100 µM); against Escherichia coli [1], 20 µg/mL (≈ 44.2 µM); against Pseudomonas aeruginosa, 1250 µg/mL (≈ 2760 µM); with Nakaseomyces glabratus it was 10000 µg/mL (≈ 22100 µM); in the assay on Staphylococcus aureus it was 150 µg/mL (≈ 331 µM). The Activity in assay [2] turned out to be 83.5%.

Turning to `O=C(CC(=O)c1ccccc1Cl)c1ccc(O[C@@H]2O[C@H](CO)[C@@H](O)[C@H](O)[C@H]2O)cc1O`, the MIC came out at 1250 µg/mL (≈ 2760 µM) in the assay with Bacillus subtilis; 5000 µg/mL (≈ 11000 µM) against Candida albicans; 20 µg/mL (≈ 44.2 µM) in the assay on Escherichia coli [1]; 20 µg/mL (≈ 44.2 µM) against Pseudomonas aeruginosa; 5000 µg/mL (≈ 11000 µM) in the assay with Nakaseomyces glabratus; 150 µg/mL (≈ 331 µM) with Staphylococcus aureus. Also, the Activity in assay [2] amounted to 89.1%.

Take `Cc1cccc(C(=O)CC(=O)c2ccc(O[C@@H]3O[C@H](CO)[C@@H](O)[C@H](O)[C@H]3O)cc2O)c1`: the MIC was 2500 µg/mL (≈ 5780 µM) in the assay on Bacillus subtilis; 2500 µg/mL (≈ 5780 µM) in the assay on Candida albicans; 5000 µg/mL (≈ 11600 µM) with Escherichia coli [1]; 10000 µg/mL (≈ 23100 µM) with Pseudomonas aeruginosa; 10000 µg/mL (≈ 23100 µM) with Nakaseomyces glabratus; 20 µg/mL (≈ 46.3 µM) against Staphylococcus aureus. In addition, in assay [2], the Activity worked out at 79.5%.

Turning to `CC1(C)S[C@@H]2[C@H](NC(=O)[C@H](N)c3ccccc3)C(=O)N2[C@H]1C(=O)O` [AMPICILLIN], the MIC against Bacillus subtilis stood at 5 µg/mL (≈ 14.3 µM); in the assay with Escherichia coli [1] it was 10 µg/mL (≈ 28.6 µM); against Pseudomonas aeruginosa, 5 µg/mL (≈ 14.3 µM); in the assay with Staphylococcus aureus, 19 µg/mL (≈ 54.4 µM).
